From ChEMBL document CHEMBL5647693, “Molecular basis underlying resistance to Mps1/TTK inhibitors” (Oncogene, 2016) come the findings set out here.

Active and inactive are the calls of the source. No cut-off for these calls is given here.

In assay [1] the test system is HCT-116. The experiment in a line: cells. It is filed as functional, cell-based. The note with it: Homo sapiens, HCT-116, 120 h.
Assay [2] concerns HeLa. The experiment in a line: Induction of mitotic arrest in human HeLa cells assessed as depletion in KNL1 phosphorylation at 50 to 100 nM by immunostaining method. It is filed as functional, cell-based. The note with it: dose 50-100 nM. In a few lines:
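HeLa cells given DMSO, 50 or 100 nM Cpd-5, immunostained for phospho-KNL1 (MELT13/17) and CREST, DNA with DAPI. Kinetochore ph-KNL1/CREST fluorescence intensity ratios from 200 kinetochores per condition.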

The subject of assay [3] is HCT-116. Description: Inhibition of colony formation in human HCT-116 cells harboring wild-type Mps1 assessed as cell survival at 60 nM incubated for 14 days by crystal violet staining based colony formation assay. It is filed as functional. The note with it: time 14.0 day. In a few lines: (§1)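 About 500–600 cells per 6-well plated on day 0, Cpd-5 added day 1 at 60 nM, colonies grown to day 14. Fixed 10 min in 96% methanol, stained with 0.1% crystal violet, scanned and analysed. Parental and drug-selected clones tested side by side.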

Assay [4] deals with HCT-116. Description: Inhibition of colony formation in human HCT-116 cells harboring Mps1 C604Y-B mutant assessed as cell survival at 60 nM incubated for 14 days by crystal violet staining based colony formation assay. The note with it: time 14.0 day. Format: functional. In a few lines: as §1
Assay [5] deals with DLD-1. Description: Inhibition of colony formation in human DLD-1 cells harboring Mps1 S611R mutant assessed as cell survival at 60 nM incubated for 14 days by crystal violet staining based colony formation assay. Conditions: time 14.0 day. It is filed as functional. In a few lines: as §1
The subject of assay [6] is HCT-116. Description: Inhibition of colony formation in human HCT-116 cells harboring Mps1 C604Y-B mutant assessed as cell survival incubated for 5 days crystal violet staining based colony formation assay. It is filed as functional. Conditions: HCT-116, 120 h. In a few lines:
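Cells (~1500 per well, 96-well format) seeded day 0; inhibitor added day 1 over a range of concentrations; on day 6 fixed 10 min in 96% methanol, stained with 0.1% crystal violet, washed, scanned and quantified. Grown in DMEM with 6% FCS, penicillin-streptomycin, 2 mM L-glutamine. Survival relative to untreated; IC50 from curve fit, average of three independent experiments.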

Assay [7] deals with HCT-116. The experiment in a line: Antiproliferative activity against human HCT-116 cells harboring Mps1 531M mutant assessed as change in Mps1 expression level by Western blot analysis. It is filed as functional, cell-based. In a few lines:
(§2)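 Lysis in Tris/HCl pH 7.5 with 150 mM NaCl, 1% Triton X-100, DTT, EDTA, phosphatase and protease inhibitors. SDS-PAGE, transfer to nitrocellulose, block in 4% BSA 0.5 h at room temperature, primary antibody (Mps1-NT) overnight at 4 °C, secondary 1:2000 for 1 h, ECL chemiluminescence detection.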

Assay [8] deals with HeLa. Description: Antiproliferative activity against human HeLa cells harboring Mps1 I598F mutant assessed as change in Mps1 expression level by Western blot analysis. Format: functional, cell-based. In a few lines: as §2
The test system of assay [9] is DLD-1. The experiment in a line: Induction of mitotic arrest in human DLD-1 cells assessed as decrease in mitotic index at 30 nM incubated for 16 hrs. It is filed as functional. Set-up: scale not given: the % may be the effect or the level left. In a few lines:
(§3)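 About 10 000 cells per 96-well plated on day 0. On day 1, nocodazole (200 ng/ml) plus Cpd-5 at various concentrations added for 16 h. Fixed in 5% formaldehyde, stained for phospho-histone H3-Ser10 and DAPI, up to nine images per well (~3000 cells). Mitotic index = pH3S10-positive/DAPI-positive cells, normalized; three independent experiments.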

Assay [10] has as its system HCT-116. The experiment in a line: Induction of mitotic arrest in human HCT-116 cells harboring Mps1 I531M mutant assessed as mitotic index at 200 to 400 nM incubated for 16 hrs in the presence of nocodazole. Format: functional, cell-based. Conditions: dose 200-400 nM. In a few lines: as §3
Another assay is filed under the species Homo sapiens. Description: Inhibition of recombinant Mps1 531M mutant (unknown origin) assessed as KNL1 phosphorylation level incubated for 10 min by Western blot analysis. In general terms: A western blot detects proteins with antibodies after separation by electrophoresis.
The subject of assay [11] is U2OS. The experiment in a line: Induction of mitotic arrest in human U2OS cells harboring LAP-Mps1 531M mutant assessed as maintain in checkpoint-dependent arrest at 100 nM incubated for 16 hrs in the presence of nocodazole. Format: functional, cell-based. In a few lines:
as §3

In assay [12] the test system is U2OS. Description: Induction of mitotic arrest in human U2OS cells harboring LAP-Mps1 S611R mutant assessed as maintain in checkpoint-dependent arrest at 100 nM incubated for 16 hrs in the presence of nocodazole. Format: functional, cell-based. In a few lines: as §3
Assay [13] relates to HeLa. The experiment in a line: cells. Format: functional, cell-based. Conditions: Homo sapiens, 120 h.
Assay [14] deals with HeLa. Description: Induction of mitotic arrest in human HeLa cells harboring Mps1 C604Y mutant assessed as initiating anaphase at 200 nM and measured after nuclear envelope breakdown. It is filed as functional, cell-based.
In assay [15] the test system is HeLa. Description: Induction of mitotic arrest in human HeLa cells harboring Mps1-C604F mutant assessed as decrease in average mitotic time with most mild seggregation errors at 200 nM. It is filed as functional, cell-based.

One may read the IC50 as the concentration that gives 50% inhibition. `CCc1cccc(CC)c1NC(=O)c1nn(C)c2c1CCc1cnc(Nc3ccc(N4CCN(C)CC4)cc3OC)nc1-2`: the IC50 was found to be 20.1 nM in the assay with HCT-116 [1], 310 nM in the assay with HCT-116 [6] and 252 nM in the assay with HeLa [13]. Besides, the result in the assay with HeLa [2], in the assay on HCT-116 [10], in the assay with U2OS [11], with U2OS [12] and with HeLa [15] was Active. Further, the inhibition entry in the assay on HCT-116 [3] is “inactive”. The inhibition entry in the assay on HCT-116 [4], with DLD-1 [5] and in the assay listed under Homo sapiens was “Active” throughout. The outcome in the assay on HCT-116 [7], in the assay on HeLa [8] and with HeLa [14] was inactive. Besides, the Activity in the assay with DLD-1 [9] worked out at 70%.
